Columns and labels:
Type in all cases: functional
[1] = system: MOLT-4; assay: Cytotoxicity against human MOLT4 cells assessed as cell growth at 0.01 uM after 48 hrs by sulforhodamine B assay; settings: MOLT-4, 48 h, read-out: Activity
[2] = system: NCI-H522; assay: Cytotoxicity against human NCI-H522 cells assessed as cell growth at 1 uM after 48 hrs by sulforhodamine B assay; settings: NCI-H522, 48 h, read-out: Activity
[3] = system: EKVX; assay: Cytotoxicity against human EKVX cells assessed as cell growth at 0.001 uM after 48 hrs by sulforhodamine B assay; settings: read-out: Activity
[4] = system: SF-268; assay: Cytotoxicity against human SF268 cells assessed as cell growth at 1 uM after 48 hrs by sulforhodamine B assay; settings: SF-268, 48 h, read-out: Activity
[5] = system: SF-539; assay: Cytotoxicity against human SF539 cells assessed as cell growth at 100 nM after 48 hrs by sulforhodamine B assay; settings: SF-539, 48 h, read-out: Activity
[6] = system: CCRF-CEM; assay: Cytotoxicity against human CCRF-CEM cells assessed as cell growth at 10 uM after 48 hrs by sulforhodamine B assay; settings: read-out: Activity
Procedure, shortened: (§1)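 NCI-60 five-dose screen. Cells were grown in RPMI 1640 with 5% FBS and 2 mM L-glutamine, plated at 5000–40,000 cells/well and preincubated for 24 h. Time-zero plates were TCA-fixed. DMSO-solubilized drug was added at five concentrations (10-fold or ½-log serial dilutions) for 48 h at 37 °C, 5% CO2. Cells were TCA-fixed, stained with 0.4% SRB and read at 515 nm. Percent growth used time-zero, control and test absorbances.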

[7] = system: HOP-92; assay: Cytotoxicity against human HOP92 cells assessed as cell growth at 1 uM after 48 hrs by sulforhodamine B assay; settings: HOP-92, 48 h, read-out: Activity
[8] = system: SF-268; assay: Cytotoxicity against human SF268 cells assessed as cell growth at 10 uM; settings: read-out: Activity
Procedure, shortened: (§2)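 NCI-60 screen: cells grown in RPMI 1640 with 5% FBS and 2 mM L-glutamine, plated at 5000–40,000 cells/well according to doubling time, and preincubated 24 h at 37 °C, 5% CO2. The single 10 µM dose (DMSO stock) was added, then incubated 48 h. Cells were TCA-fixed and stained with 0.4% SRB, read at 515 nm, and growth % calculated against time-zero and control plates.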

[9] = system: HOP-62; assay: Cytotoxicity against human HOP62 cells assessed as cell growth at 10 uM after 48 hrs by sulforhodamine B assay; settings: HOP-62, 48 h, read-out: Activity
[10] = system: OVCAR-4; assay: Cytotoxicity against human OVCAR4 cells assessed as cell growth at 0.001 uM after 48 hrs by sulforhodamine B assay; settings: OVCAR-4, 48 h, read-out: Activity
[11] = system: ACHN; assay: Cytotoxicity against human ACHN cells assessed as cell growth at 10 uM after 48 hrs by sulforhodamine B assay; settings: read-out: Activity; procedure, shortened: as §1
[12] = system: IGROV-1; assay: Cytotoxicity against human IGROV1 cells assessed as cell growth at 10 uM after 48 hrs by sulforhodamine B assay; settings: IGROV-1, 48 h, read-out: Activity
[13] = system: NCI-H322M; assay: Cytotoxicity against human NCI-H322M cells assessed as cell growth at 1 uM after 48 hrs by sulforhodamine B assay; settings: read-out: Activity
[14] = system: SF-539; assay: Cytotoxicity against human SF539 cells assessed as cell growth at 10 uM; settings: read-out: Activity; procedure, shortened: as §2
[15] = system: NCI-H23; assay: Cytotoxicity against human NCI-H23 cells assessed as cell growth at 0.01 uM after 48 hrs by sulforhodamine B assay; settings: NCI-H23, 48 h, read-out: Activity
[16] = system: HT-29; assay: Cytotoxicity against human HT-29 cells assessed as cell growth at 0.01 uM after 48 hrs by sulforhodamine B assay; settings: HT-29, 48 h, read-out: Activity
[17] = system: OVCAR-8; assay: Cytotoxicity against human OVCAR8 cells assessed as cell growth at 10 uM; settings: read-out: Activity; procedure, shortened: as §2
[18] = system: MOLT-4; assay: Cytotoxicity against human MOLT4 cells assessed as cell growth at 10 uM; settings: read-out: Activity; procedure, shortened: as §2
[19] = system: NCI-H460; assay: Cytotoxicity against human NCI-H460 cells assessed as cell growth at 10 uM after 48 hrs by sulforhodamine B assay; settings: NCI-H460, 48 h, read-out: Activity
[20] = system: HOP-92; assay: Cytotoxicity against human HOP92 cells assessed as cell growth at 10 uM after 48 hrs by sulforhodamine B assay; settings: HOP-92, 48 h, read-out: Activity
[21] = system: NCI-H522; assay: Cytotoxicity against human NCI-H522 cells assessed as cell growth at 10 uM; settings: read-out: Activity; procedure, shortened: as §2
[22] = system: RXF 393; assay: Cytotoxicity against human RXF393 cells assessed as cell growth at 0.01 uM after 48 hrs by sulforhodamine B assay; settings: RXF 393, 48 h, read-out: Activity
[23] = system: SNB-19; assay: Cytotoxicity against human SNB19 cells assessed as cell growth at 10 uM; settings: read-out: Activity; procedure, shortened: as §2
[24] = system: SF-268; assay: Cytotoxicity against human SF268 cells assessed as cell growth at 0.001 uM after 48 hrs by sulforhodamine B assay; settings: SF-268, 48 h, read-out: Activity
[25] = system: BT-549; assay: Growth inhibition of human BT549 cells after 48 hrs by sulforhodamine B assay; settings: BT-549, 48 h; for CC50: read-out: LC50 (the source's name)
Procedure, shortened: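 NCI five-dose SRB assay in RPMI 1640 with 5% FBS and 2 mM L-glutamine. Cells were preincubated 24 h, then exposed 48 h at 37 °C to five concentrations (10-fold or half-log serial dilutions from DMSO stocks). TCA fixation, SRB staining, and absorbance at 515 nm followed. IC50 was taken where [(Ti−Tz)/(C−Tz)]×100 = 50, with Tz as time-zero cell density.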

[26] = system: OVCAR-3; assay: Cytotoxicity against human OVCAR-3 cells assessed as cell growth at 10 uM; settings: read-out: Activity; procedure, shortened: as §2
[27] = system: OVCAR-8; assay: Cytotoxicity against human OVCAR8 cells assessed as cell growth at 100 nM after 48 hrs by sulforhodamine B assay; settings: OVCAR-8, 48 h, read-out: Activity
[28] = system: NCI-H460; assay: Growth inhibition of human NCI-H460 cells after 48 hrs by sulforhodamine B assay; settings: NCI-H460, 48 h; for CC50: read-out: LC50 (the source's name)
Procedure, shortened: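 NCI 60-cell screen, five-dose mode. Cells grown in RPMI 1640 with 5% FBS and 2 mM L-glutamine and plated at 5000-40,000 cells/well according to doubling time. After 24 h preincubation, a Tz plate was TCA-fixed. Five concentrations (10-fold or 1/2 log dilutions) were applied for 48 h at 37 °C. SRB staining read at 515 nm. IC50 taken from [(Ti-Tz)/(C-Tz)]×100 = 50.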

[29] = system: ACHN; assay: Cytotoxicity against human ACHN cells assessed as cell growth at 1 uM after 48 hrs by sulforhodamine B assay; settings: read-out: Activity; procedure, shortened: as §1
[30] = system: K562; assay: Cytotoxicity against human K562 cells assessed as cell growth at 10 uM; settings: read-out: Activity
Procedure, shortened: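 Single-dose NCI-60 screen at 10 µM. Cells were grown in RPMI 1640 with 5% FBS and 2 mM L-glutamine, then treated for 48 h at 37 °C. Protein was measured by SRB staining with absorbance at 515 nm. Percentage growth was recorded, and inhibition percentage was calculated as 100 minus growth percentage.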

[31] = system: DU-145; assay: Cytotoxicity against human DU145 cells assessed as cell growth at 0.001 uM after 48 hrs by sulforhodamine B assay; settings: DU-145, 48 h, read-out: Activity

| Structure (SMILES) | growth at 0.01 µM [1] [%] | growth at 1 µM [2] [%] | growth at 0.001 µM [3] [%] | growth at 1 µM [4] [%] | growth at 0.1 µM [5] [%] | growth at 10 µM [6] [%] | growth at 1 µM [7] [%] | growth at 10 µM [8] [%] | growth at 10 µM [9] [%] | growth at 0.001 µM [10] [%] | growth at 10 µM [11] [%] | growth at 10 µM [12] [%] | growth at 1 µM [13] [%] | growth at 10 µM [14] [%] | growth at 0.01 µM [15] [%] | growth at 0.01 µM [16] [%] | growth at 10 µM [17] [%] | growth at 10 µM [18] [%] | growth at 10 µM [19] [%] | growth at 10 µM [20] [%] | also measured |
| --- | --- | --- | --- | --- | --- | --- | --- | --- | --- | --- | --- | --- | --- | --- | --- | --- | --- | --- | --- | --- | --- |
| COc1cc(C)cc(-c2c(-c3ccnc(-c4ccc(N(C)C)cc4)c3)cnn2CC#N)c1 | 81 | -53 | 97 | 24 | -29 | 8 | -20 | 26.4 | 32 | 92 | 16 | -6 | 34 | -7.06 | 67 | 26 | 25.4 | 9.77 | -55 | -26 | growth at 10 µM [21]: -23.6%; growth at 0.01 µM [22]: 84%; growth at 10 µM [23]: 26.5%; growth at 0.001 µM [24]: 98%; GI50 [25]: 0.0751 µM; TGI [25]: 0.514 µM; CC50 [25]: > 100 µM; growth at 10 µM [26]: 27%; growth at 0.1 µM [27]: 11%; GI50 [28]: 0.0577 µM; TGI [28]: 0.282 µM; CC50 [28]: 4.99 µM; growth at 1 µM [29]: 19%; growth at 10 µM [30]: 9.74%; growth at 0.001 µM [31]: 102% |
| COc1cc(C)cc(-c2nn(CC#N)cc2-c2ccc(-c3cccc(C(C)=O)c3)nc2)c1 | 100 | -14 | 99 | 23 | 78 | 12 | -4 | 49.3 | -12 | 99 | 4 | -40 | 24 | 5.94 | 91 | 93 | 31.4 | 28.1 | -81 | -17 | growth at 10 µM [21]: -3.15%; growth at 0.01 µM [22]: 89%; growth at 10 µM [23]: 27.8%; growth at 0.001 µM [24]: 99%; GI50 [25]: 2.73 µM; TGI [25]: 15.1 µM; CC50 [25]: > 100 µM; growth at 10 µM [26]: 12.5%; growth at 0.1 µM [27]: 86%; GI50 [28]: 2.04 µM; TGI [28]: 5.72 µM; CC50 [28]: 26.6 µM; growth at 1 µM [29]: 24%; growth at 10 µM [30]: 16.4%; growth at 0.001 µM [31]: 110% |
| Cc1cc(O)cc(-c2nn(CC#N)cc2-c2ccnc(-c3ccc(N(C)C)cc3)c2)c1 | 96 | -13 | 96 | 17 | 91 | 7 | 25 | 59.5 | -22 | 104 | -30 | -37 | 38 | 21.7 | 96 | 96 | 45 | 28.1 | -59 | -12 | growth at 10 µM [21]: 14.5%; growth at 0.01 µM [22]: 104%; growth at 10 µM [23]: 46.4%; growth at 0.001 µM [24]: 97%; GI50 [25]: 2.77 µM; TGI [25]: 12.1 µM; CC50 [25]: > 100 µM; growth at 10 µM [26]: 41.9%; growth at 0.1 µM [27]: 89%; GI50 [28]: 2.79 µM; TGI [28]: 10.2 µM; CC50 [28]: 70.5 µM; growth at 1 µM [29]: 18%; growth at 10 µM [30]: 19.5%; growth at 0.001 µM [31]: 103% |
| Cc1cc(O)cc(-c2nn(CC#N)cc2-c2ccnc(-c3ccc(Oc4ccccc4)cc3)c2)c1 | 93 | 2 | 103 | 22 | 92 | 14 | -67 | 71.8 | -93 | 110 | -91 | -74 | 35 | 75.5 | 93 | 104 | 37.2 | 30 | -88 | -65 | growth at 10 µM [21]: 36%; growth at 0.01 µM [22]: 90%; growth at 10 µM [23]: 72.8%; growth at 0.001 µM [24]: 88%; GI50 [25]: 2.66 µM; TGI [25]: 11.2 µM; CC50 [25]: 43.1 µM; growth at 10 µM [26]: 96%; growth at 0.1 µM [27]: 87%; GI50 [28]: 1.87 µM; TGI [28]: 3.58 µM; CC50 [28]: 6.85 µM; growth at 1 µM [29]: -4%; growth at 10 µM [30]: 15%; growth at 0.001 µM [31]: 104% |
| COc1cc(C)cc(-c2nn(CC#N)cc2-c2ccnc(-c3ccc(N(C)C)cc3)c2)c1 | 93 | -61 | 91 | -2 | -31 | 10 | 9 | 24.5 | -13 | 106 | -18 | -6 | 52 | -17.5 | 97 | 105 | 12 | 16 | -51 | -13 | growth at 10 µM [21]: -14.9%; growth at 0.01 µM [22]: 103%; growth at 10 µM [23]: 15.9%; growth at 0.001 µM [24]: 103%; GI50 [25]: 1.62 µM; TGI [25]: 7.33 µM; CC50 [25]: > 100 µM; growth at 10 µM [26]: 2.79%; growth at 0.1 µM [27]: 32%; CC50 [28]: 94.7 µM; growth at 1 µM [29]: 2%; growth at 10 µM [30]: 9.86%; growth at 0.001 µM [31]: 103% |
